This is an account of results in ChEMBL document CHEMBL3758103, “Anti-herpetic and anti-dengue activity of abietane ferruginol analogues synthesized from (+)-dehydroabietylamine” (Eur J Med Chem, 2016).

Activity calls are given as the source filed them. The rule behind the calls is not given here. A value given as a limit tells only on which side of the number the result lay.

Assay [1] concerns dengue virus type 2. The experiment in a line: Antiviral activity against DENV-2 New guinea infected in African green monkey Vero cells assessed as reduction in plaque formation administered post viral infection after 8 days by crystal violet staining technique. In kind it is functional, organism-based. As to conditions: 192 h. The gist of the method: (§1)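 Plaque reduction on Vero monolayers (2.5 × 10^4 cells/well) infected with 100 PFU/well. Pre-infection arm: virus–compound mixture added for 1 h at 37 °C, PBS wash, then CMC overlay. Post-infection arm: virus adsorbed 1 h, washed, then compound given in CMC. CMC was 1% for HHV-1, 0.75% for HHV-2 and 2% for DENV-2. Plates ran 72 h (HHV) or 8 days (DENV-2) before crystal violet staining. EC50 came from linear regression over ≥4 dilutions in quadruplicate.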

Assay [2] deals with dengue virus type 2. As to the kind of experiment: Antiviral activity against DENV-2 New guinea infected in African green monkey Vero cells assessed as maximal non toxic concentration causing inhibition of virus-induced cytopathic effect after 3 days by crystal violet staining based inverted microscopic analysis. In kind it is functional. For orientation: Cytopathic effects are the visible damage that an infection or toxin causes in cultured cells.

Assay [3] concerns dengue virus type 2. As to the kind of experiment: Antiviral activity against DENV-2 New guinea infected in African green monkey Vero cells assessed as inhibition of virus-induced cytopathic effect after 3 days by crystal violet staining based inverted microscopic analysis relative to control. The assay is classed as functional, organism-based.
In assay [4] the test system is Fusarium oxysporum. The experiment in a line: Antifungal activity against Fusarium oxysporum ATCC 48112 assessed as microbial growth inhibition after 48 hrs by microdilution assay. In kind it is functional, organism-based. In a few lines:
(§2)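 Broth microdilution under CLSI M38-A with modifications, in duplicate, at final compound concentrations of 50–3.125 μg/mL. […] Values are the geometric mean of duplicate tests in three assays. Assay DMSO was 0.05%.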
(In general: Broth dilution looks for growth in wells or tubes with falling amounts of substance.)

Assay [5] relates to dengue virus type 2. As to the kind of experiment: Antiviral activity against DENV-2 New guinea infected in African green monkey Vero cells assessed as viral plaque size reduction at 3.6 uM after 8 days by crystal violet staining based inverted microscopic analysis relative to control. In kind it is functional. Details: scale not given: the % may be the effect or the level left. In a few lines: (§3)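 Vero cells (2.5 × 10^4/well) infected with 100 PFU/well, with compound in CMC added 2 h after infection. Incubation was 72 h for HHV strains and 8 days for DENV-2, then formaldehyde/crystal violet staining. Twenty plaques per concentration per well were imaged and their areas […] measured against mock-treated controls. Two experiments in duplicate.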

Assay [6] concerns Aspergillus terreus. The experiment in a line: Antifungal activity against Aspergillus terreus CDC 317 assessed as microbial growth inhibition by microdilution assay. In kind it is functional, organism-based. The gist of the method:
as §2

The subject of assay [7] is Human alphaherpesvirus 2. The experiment in a line: Antiviral activity against HHV-2 VR-734-G infected in African green monkey Vero cells assessed as reduction in plaque formation administered post viral infection after 72 hrs by crystal violet staining technique. The assay is classed as functional, organism-based. Particulars: Human alphaherpesvirus 2, VR-734-G. The gist of the method:
as §1

Assay [8] concerns HeLa. The experiment in a line: Cytotoxicity against human HeLa cells assessed as cell growth inhibition after 48 hrs by MTT assay. In kind it is functional, cell-based. In a few lines:
(§4)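 MTT assay. Vero and HeLa cells plated at 2.0 × 10^4/well and preincubated 24 h; Jurkat and U937 plated at 3.0 × 10^4/well. Compounds were applied 48 h at 37 °C, 5% CO2, with 0.05% DMSO. Absorbance read at 570 nm and IC50 taken by linear regression. Values are the geometric mean of two experiments in quadruplicate.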
(In general: Tetrazolium assays rely on reduction of a dye to a coloured formazan, in cell work by metabolically active cells.)

For assay [9], the system named is Human alphaherpesvirus 1. As to the kind of experiment: Antiviral activity against HHV-1 CDC Atlanta infected in African green monkey Vero cells assessed as maximal non toxic concentration causing reduction of viral titer after 48 hrs by crystal violet staining assay. In kind it is functional. The gist of the method: (§5)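 End-point titration on Vero monolayers (2.0 × 10^4 cells/well, ≥80% confluent) with 10 TCID50 virus. Virus–compound mixtures (6.25–50 μg/mL) in DMEM/2% FBS with CMC (1% for HHV-1, 0.5% for HHV-2) were held 15 min at room temperature. Incubation was 48 h (HHV-1) or 72 h (HHV-2) at 37 °C, then formaldehyde/crystal violet staining and plaque counting. Read-out is the viral titer reduction factor. Two experiments in quadruplicate.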

Assay [10] has as its system Human alphaherpesvirus 1. As to the kind of experiment: Antiviral activity against acyclovir-resistant HHV-1 29R infected in African green monkey Vero cells assessed as viral plaque size reduction at 29 uM after 72 hrs by crystal violet staining based inverted microscopic analysis relative to control. Details: scale not given: the % may be the effect or the level left. The assay is classed as functional. The gist of the method: as §3

The nature of assay [11]: Cytotoxicity against human U937 cells assessed as cell growth inhibition after 48 hrs by MTT assay. Particulars: U-937, 48 h. In kind it is functional, cell-based. In a few lines:
as §4

Assay [12] has as its system Human alphaherpesvirus 2. As to the kind of experiment: Antiviral activity against HHV-2 VR-734-G infected in African green monkey Vero cells assessed as reduction of viral titer at maximal non-toxic concentration after 72 hrs by crystal violet staining assay relative to control. The assay is classed as functional. The gist of the method: as §5
Assay [13] concerns dengue virus type 2. The experiment in a line: Antiviral activity against DENV-2 New guinea infected in African green monkey Vero cells assessed as reduction in plaque formation administered simultaneously with virus for 1 hr measured after 8 days by crystal violet staining technique. The assay is classed as functional, organism-based. In a few lines: as §1
The subject of assay [14] is Aspergillus flavus. As to the kind of experiment: Antifungal activity against Aspergillus flavus ATCC 204304 assessed as microbial growth inhibition by microdilution assay. The assay is classed as functional, organism-based. In a few lines:
as §2

Assay [15] concerns Human alphaherpesvirus 1. As to the kind of experiment: Antiviral activity against HHV1 CDC Atlanta infected in African green monkey Vero cells assessed as reduction of viral titer at maximal non-toxic concentration after 48 hrs by crystal violet staining assay relative to control. In kind it is functional. In a few lines:
as §5

The nature of assay [16]: Selectivity index, ratio of IC50 for African green monkey vero cells to EC50 for HHV-2 compound administered post viral infection. In a few lines:
(§6)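 Antiviral SI calculated as Vero IC50 divided by the post-infection plaque-reduction EC50 for each virus on Vero cells.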

For assay [17], the system named is Candida parapsilosis. As to the kind of experiment: Antifungal activity against Candida parapsilosis ATCC 22019 assessed as microbial growth inhibition after 24 hrs by microdilution assay. In kind it is functional, organism-based. In a few lines: (§7)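 Yeast microdilution by the AFST-EUCAST method at an inoculum of 1–5 × 10^5 CFU/mL, final compound concentrations 50–3.125 μg/mL, in duplicate. MIC is the lowest concentration giving 90% growth reduction after 24 h at 35 °C. Untreated inoculum served as negative control. Values are the geometric mean of duplicate tests in three assays.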

For assay [18], the system named is Human alphaherpesvirus 2. The experiment in a line: Antiviral activity against HHV-2 VR-734-G infected in African green monkey Vero cells assessed as reduction in plaque formation administered simultaneously with virus for 1 hr measured after 72 hrs by crystal violet staining technique. In kind it is functional, organism-based. In a few lines: as §1
For assay [19], the system named is Candida albicans. The experiment in a line: Antifungal activity against Candida albicans […] assessed as microbial growth inhibition after 24 hrs by microdilution assay. In kind it is functional, organism-based. The gist of the method:
as §7

In assay [20] the test system is Aspergillus fumigatus. The experiment in a line: Antifungal activity against Aspergillus fumigatus ATCC 204305 assessed as microbial growth inhibition by microdilution assay. In kind it is functional, organism-based. The gist of the method: as §2
Assay [21] concerns Candida tropicalis. As to the kind of experiment: Antifungal activity against Candida tropicalis ATCC 200956 assessed as microbial growth inhibition after 24 hrs by microdilution assay. The assay is classed as functional, organism-based. The gist of the method:
as §7

In assay [22] the test system is Vero. The experiment in a line: Cytotoxicity against African green monkey Vero cells assessed as inhibition of cell proliferation after 72 hrs. In kind it is cell-based. Particulars: Chlorocebus sabaeus.
A short description of assay [23]: Selectivity index, ratio of IC50 for African green monkey vero cells to EC50 for DENV-2 compound administered post viral infection. In a few lines:
as §6

Assay [24] has as its system Human alphaherpesvirus 1. As to the kind of experiment: Antiviral activity against HHV-1 CDC Atlanta infected in African green monkey Vero cells assessed as reduction in plaque formation administered simultaneously with virus for 1 hr measured after 72 hrs by crystal violet staining technique. In kind it is functional, organism-based. In a few lines:
as §1

The subject of assay [25] is Human alphaherpesvirus 1. As to the kind of experiment: Antiviral activity against HHV-1 CDC Atlanta infected in African green monkey Vero cells assessed as reduction in plaque formation administered post viral infection after 72 hrs by crystal violet staining technique. In kind it is functional, organism-based. Particulars: vero. In a few lines: as §1
For assay [26], the system named is Human alphaherpesvirus 2. The experiment in a line: Antiviral activity against HHV-2 VR-734-G infected in African green monkey Vero cells assessed as maximal non toxic concentration causing reduction of viral titer after 72 hrs by crystal violet staining assay. In kind it is functional. In a few lines:
as §5

The subject of assay [27] is Human alphaherpesvirus 1. The experiment in a line: Antiviral activity against HHV-1 CDC Atlanta infected in African green monkey Vero cells assessed as viral plaque size reduction at 29 uM after 72 hrs by crystal violet staining based inverted microscopic analysis relative to control. Details: scale not given: the % may be the effect or the level left. In kind it is functional. The gist of the method: as §3

Assay [28] concerns Vero. As to the kind of experiment: Cytotoxicity against African green monkey Vero cells assessed as inhibition of cell proliferation after 8 days. In kind it is cell-based. Particulars: Chlorocebus sabaeus, 192 h.
The test system of assay [29] is Jurkat. As to the kind of experiment: Cytotoxicity against human Jurkat cells assessed as cell growth inhibition after 48 hrs by MTT assay. In kind it is functional, cell-based. In a few lines:
as §4

For the molecule `NC(=O)c1ncn([C@@H]2O[C@H](CO)[C@@H](O)[C@H]2O)n1` [RIBAVIRIN], the EC50 (in general, the concentration needed to bring the measured effect to its halfway point) in assay [1] was 13.5 µM. The MNTD in [2] was found to be 123 µM. Further, the result in assay [3] was Active.
For `CC(C)c1cc2c(cc1O)[C@@]1(C)CCC[C@@](C)(CN3C(=O)c4ccccc4C3=O)[C@@H]1CC2`, the result in [4], in assay [6], in assay [14], in assay [17], in assay [19] and in assay [20] was inactive. Further, the outcome in assay [21] was inactive. The Activity in assay [5] is on record as 77.9%; in assay [10], 87.1%; in assay [27], 93.7%. For the same molecule, the EC50 is 19.2 µM in assay [7]; “Not Active” in [13]; 1.4 µM in assay [1]; “Not Active” in [18]; “Not Active” in [24]; “Not Active” in [25]. The IC50 (as a rule, the concentration at which inhibition is half-maximal) is greater than 50 µM in assay [8]; greater than 50 µM in assay [11]; 191 µM in assay [22]; 80.8 µM in [28]; greater than 50 µM in [29]. The MNTD was found to be 14.5 µM in [9] and 29 µM in assay [26]. The “fold change (FC)” value in [12] came out at 1000; in assay [15], 100. Moreover, the “Ratio IC50/EC50” value in [16] stood at 10; in assay [23] it was 57.7. Moreover, the result in assay [3] was Active.
